Measured values: ChEMBL document CHEMBL2163190, “Synthesis and evaluation of substituted chroman-4-one and chromone derivatives as sirtuin 2-selective inhibitors” (J Med Chem, 2012)
Active and inactive are the calls of the source. The calls are words filed in the database; no cut-off is given here.

Experiments:
[1] = molecular target: T1, NAD-dependent protein deacetylase sirtuin-2 (Homo sapiens) (UniProt Q8IXJ6); assay: Inhibition of human recombinant GST-tagged SIRT2 preincubated at 200 uM for 5 mins measured after 1 hr by Fluor de Lys-based fluorescence assay
T1 sequence (whole entry): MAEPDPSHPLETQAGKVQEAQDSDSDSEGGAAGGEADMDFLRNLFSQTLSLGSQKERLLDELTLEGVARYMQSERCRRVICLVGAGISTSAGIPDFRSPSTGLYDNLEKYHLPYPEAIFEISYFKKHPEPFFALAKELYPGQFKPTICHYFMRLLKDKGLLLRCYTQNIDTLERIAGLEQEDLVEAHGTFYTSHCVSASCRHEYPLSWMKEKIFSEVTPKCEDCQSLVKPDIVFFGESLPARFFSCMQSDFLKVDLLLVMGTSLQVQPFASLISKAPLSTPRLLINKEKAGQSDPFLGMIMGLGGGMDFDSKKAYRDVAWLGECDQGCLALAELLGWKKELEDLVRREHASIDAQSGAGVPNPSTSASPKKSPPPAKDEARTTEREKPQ
Method in brief: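 GST-SIRT2 assay with Fluor de Lys KI179 substrate at 0.7 Km (Km 198 μM) and NAD+ at 0.9 Km (Km 547 μM), in HDAC buffer with 1 mg/mL BSA. Substrate, NAD+ and compound (200 μM, DMSO) were preincubated 5 min at RT, then enzyme added for 1 h at 37 °C. Developer plus nicotinamide (2 mM) was added for 45 min at 37 °C. Read at ex 355/em 460 nm; n = 3, SD.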

[2] = molecular target: T1, NAD-dependent protein deacetylase sirtuin-2 (Homo sapiens); assay: Inhibition of SIRT2 using RSTGGK(Ac)APRKQ as substrate assessed as inhibition of [14C]nicotinamide release at 200 uM after 1h by TLC
Method in brief: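 Recombinant GST-SIRT2 started the reaction with [carbonyl-14C]NAD+ (43.2 nCi) and acetylated peptide RSTGGK(Ac)APRKQ (196 μM). Buffer was HDAC assay buffer plus 1 mg/mL BSA, with compound at 200 μM final in DMSO. Incubated 1 h at 37 °C. The whole mixture was run on silica TLC in ethanol/2.5 M ammonium acetate (80:20), exposed overnight to X-ray film, and [14C]nicotinamide quantified by densitometry.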

[3] = molecular target: T2, NAD-dependent protein deacetylase sirtuin-3, mitochondrial (Homo sapiens) (UniProt Q9NTG7); assay: Inhibition of recombinant His-tagged SIRT3 preincubated at 200 uM for 5 mins measured after 1hr by Fluor de Lys-based fluorescence assay
T2 sequence (whole entry): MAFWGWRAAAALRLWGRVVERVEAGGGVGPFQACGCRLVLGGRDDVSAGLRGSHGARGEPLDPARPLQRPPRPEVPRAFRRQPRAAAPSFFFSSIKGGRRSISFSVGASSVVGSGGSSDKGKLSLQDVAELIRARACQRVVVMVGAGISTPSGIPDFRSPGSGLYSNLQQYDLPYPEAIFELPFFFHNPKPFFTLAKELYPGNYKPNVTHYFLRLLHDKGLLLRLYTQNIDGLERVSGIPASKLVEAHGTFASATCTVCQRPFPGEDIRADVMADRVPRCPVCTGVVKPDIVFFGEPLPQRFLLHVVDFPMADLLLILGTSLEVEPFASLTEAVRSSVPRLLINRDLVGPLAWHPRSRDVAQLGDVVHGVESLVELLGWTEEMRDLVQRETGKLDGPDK
Method in brief: (§1)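 Fluor de Lys assay with compound at 200 μM in DMSO. […] Substrate was used at 0.7 Km and NAD+ at 0.9 Km. Preincubated 5 min at RT, then enzyme for 1 h at 37 °C, then developer/nicotinamide for 45 min at 37 °C. Read at ex 355/em 460 nm.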

[4] = molecular target: T3, NAD-dependent protein deacetylase sirtuin-2 (Homo sapiens, UniProt Q8IXJ6); assay: Inhibition of human recombinant GST-tagged SIRT2 preincubated for 5 mins measured after 1 hr by Fluor de Lys-based fluorescence assay
T3 sequence (Q8IXJ6 whole entry): T1 sequence (whole entry)
Method in brief: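 Fluorogenic GST-SIRT2 assay using KI179 at 0.7 Km and NAD+ at 0.9 Km, in BSA-supplemented HDAC buffer. Compound, substrate and NAD+ were preincubated 5 min at RT, then enzyme added for 1 h at 37 °C, followed by developer/nicotinamide for 45 min at 37 °C. Fluorescence read at 355/460 nm.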

[5] = molecular target: T1, NAD-dependent protein deacetylase sirtuin-2 (Homo sapiens); assay: Inhibition of human SIRT2 assessed as inhibition of deacetylation of rat stem cell acetylated alpha-tubulin at 200 uM after 30 to 60 mins by Western blot analysis
Method in brief: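 Acetylated α-tubulin (0.5 μg) isolated from rat stem cells was incubated with recombinant GST-SIRT2, NAD+ (500 μM) and compound (200 μM final, DMSO vehicle) in SIRT assay buffer for 30 or 60 min at 37 °C. Samples were resolved on 10% SDS-PAGE and blotted to nitrocellulose. Probed with anti-acetylated tubulin mAb 6-11B-1 (1:8000, 2 h, RT), then HRP anti-mouse secondary (1:50000, 2 h).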

[6] = molecular target: T4, NAD-dependent protein deacetylase sirtuin-1 (Homo sapiens) (UniProt Q96EB6); assay: Inhibition of recombinant GST-tagged SIRT1 preincubated at 200 uM for 5 mins measured after 1hr by Fluor de Lys-based fluorescence assay; method in brief: as §1
T4 sequence (whole entry): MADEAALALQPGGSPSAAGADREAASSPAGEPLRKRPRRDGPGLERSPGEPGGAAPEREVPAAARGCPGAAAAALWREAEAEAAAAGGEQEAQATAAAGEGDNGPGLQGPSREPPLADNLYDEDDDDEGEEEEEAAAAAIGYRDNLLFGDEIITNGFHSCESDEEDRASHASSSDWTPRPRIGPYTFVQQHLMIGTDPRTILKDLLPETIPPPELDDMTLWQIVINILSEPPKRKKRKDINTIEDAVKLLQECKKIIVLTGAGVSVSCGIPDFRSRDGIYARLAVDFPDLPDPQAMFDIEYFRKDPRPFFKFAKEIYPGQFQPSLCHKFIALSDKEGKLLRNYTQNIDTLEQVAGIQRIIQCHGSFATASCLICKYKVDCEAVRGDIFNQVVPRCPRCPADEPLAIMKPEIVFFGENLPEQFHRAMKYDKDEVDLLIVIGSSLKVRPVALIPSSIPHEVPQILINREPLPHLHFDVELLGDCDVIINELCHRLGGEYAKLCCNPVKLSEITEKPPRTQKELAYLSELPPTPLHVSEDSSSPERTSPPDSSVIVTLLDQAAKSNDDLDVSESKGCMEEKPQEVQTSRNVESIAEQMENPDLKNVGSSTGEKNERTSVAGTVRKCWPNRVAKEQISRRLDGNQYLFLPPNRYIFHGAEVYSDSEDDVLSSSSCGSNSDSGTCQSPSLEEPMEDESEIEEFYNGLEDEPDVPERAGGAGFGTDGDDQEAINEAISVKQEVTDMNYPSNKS

Row | Compound | inhibition [1] [%] | inhibition [2] [%] | inhibition [3] [%] | IC50 [4] [µM] | inhibition [5] | inhibition [6] [%]
1 | CCCCCC1CC(=O)c2cc(Cl)cc(Br)c2O1 (racemic) | 88 | 66 | < 10 | 4.3 | Active | < 10
2 | CCCCCC1CC(=O)c2cc([N+](=O)[O-])ccc2O1 (racemic) | 58 | – | – | – | – | –
3 | CCCCC[C@H]1CC(=O)c2cc(Cl)cc(Br)c2O1 | 91 | – | < 10 | 1.5 | – | < 10
4 | CCCCCC1CC(=O)c2cc(OC)ccc2O1 (racemic) | 20 | – | – | – | – | –
5 | CCCCCCCC1CC(=O)c2cc(Cl)cc(Br)c2O1 (racemic) | 57 | – | – | – | – | –
6 | CCCCCC1CC(=O)c2cccc(Br)c2O1 (racemic) | 28 | – | – | – | – | –
7 | CCCCC[C@@H]1CC(=O)c2cc(Cl)cc(Br)c2O1 | 70 | – | < 10 | 4.5 | – | < 10
8 | CC(C)C1CC(=O)c2cc(Cl)cc(Br)c2O1 (racemic) | 52 | – | – | – | – | –
9 | O=c1cc(-c2ccccc2)oc2c(Br)cc(Cl)cc12 | 20 | – | – | – | – | –
10 | CCCCCC1CC(=O)c2cc(Cl)ccc2O1 (racemic) | 55 | – | – | – | – | –
11 | CCCCCC1CC(=O)c2ccccc2O1 (racemic) | 4.9 | – | – | – | – | –
12 | CCCCCC1C=Cc2cc(Cl)cc(Br)c2O1 (centres undefined) | 38 | – | – | – | – | –
13 | O=C1CC(CCc2ccccc2)Oc2c(Br)cc(Cl)cc21 (racemic) | 81 | – | 16 | 6.8 | – | < 10
14 | CCCCCC1CCc2cc(Cl)cc(Br)c2O1 (centres undefined) | 38 | – | – | – | – | –

Other lines, results leading:

Row | inhibition [1] [%] | inhibition [2] [%] | inhibition [3] [%] | IC50 [4] [µM] | inhibition [5] | inhibition [6] [%] | Compound
15 | 53 | – | – | – | – | – | O=C1CC(CCc2c[nH]c3ccccc23)Oc2c(Br)cc(Cl)cc21 (racemic)
16 | 76 | – | < 10 | 10.6 | – | < 10 | CCCC1CC(=O)c2cc(Cl)cc(Br)c2O1 (racemic)
17 | 30 | – | – | – | – | – | CCCCCC1CC(=O)c2cc(F)cc(F)c2O1 (racemic)
18 | 82 | – | < 10 | 5.5 | – | < 10 | CCCCCc1cc(=O)c2cc(Cl)cc(Br)c2o1
19 | 18 | – | – | – | – | – | CCCCCC1CC(=O)c2ccc(F)cc2O1 (racemic)
20 | 27 | – | – | – | – | – | Cc1ccc(S(=O)(=O)n2cc(CCC3CC(=O)c4cc(Cl)cc(Br)c4O3)c3ccccc32)cc1 (racemic)
21 | 31 | – | – | – | – | – | CCCCCC1CC(O)c2cc(Cl)cc(Br)c2O1 (mixture of isomers)
22 | 83 | – | < 10 | 6.2 | – | < 10 | CCCCCC1CC(=O)c2cc(C)cc(C)c2O1 (racemic)
23 | 92 | – | < 10 | 1.5 | – | < 10 | CCCCCC1CC(=O)c2cc(Br)cc(Br)c2O1 (racemic)
